Source: ChEMBL document CHEMBL5058577, “EUbOPEN Chemogenomics Library 2 (Multiplex)” (2022)

Test system: HEK-293T
Test: Multiplex assay against HEK293T
Assay type: toxicity, cell-based
Settings: human
In short: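 Live cells were stained at seeding with Hoechst33342, BioTracker Green Microtubule Cytoskeleton Dye, MitoTracker Red and Annexin V Alexa Fluor 680. Following compound addition, they were imaged on a CQ1 microscope at 37°C and 5% CO2 and gated by CellPathfinder machine learning into Hoechst high-intensity objects or normal cells, with normal cells split into healthy, pyknosed or fragmented nuclei and pyknosed cells into mitotic or apoptotic. Tubulin, mitochondrial-mass and membrane-permeability phenotypes are per cents of healthy-nucleus cells.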

[1] = 12 h, 1 µM, compound concentration 1 uM, replicate 1
[2] = 12 h, 1 µM, compound concentration 1 uM, replicate 2
[3] = 12 h, 10 µM, compound concentration 10 uM, replicate 1
[4] = 12 h, 10 µM, compound concentration 10 uM, replicate 2
[5] = 24 h, 1 µM, compound concentration 1 uM, replicate 1
[6] = 24 h, 1 µM, compound concentration 1 uM, replicate 2
[7] = 24 h, 10 µM, compound concentration 10 uM, replicate 1
[8] = 24 h, 10 µM, compound concentration 10 uM, replicate 2
[9] = 48 h, 1 µM, compound concentration 1 uM, replicate 1
[10] = 48 h, 1 µM, compound concentration 1 uM, replicate 2
[11] = 48 h, 10 µM, compound concentration 10 uM, replicate 1
[12] = 48 h, 10 µM, compound concentration 10 uM, replicate 2

## Cc1noc(-c2ccc(-c3ccc(CC(=O)O)cc3)cc2)c1NC(=O)O[C@H](C)c1ccccc1Cl
[1]
  Population Apoptotic (%): 29%
  Population Fragmented Nuclei (%): 7%
  Population Healthy Nuclei (%): 79%
  Population Hoechst High Intensity Objects (%): 5%
  Population Membrane Permeable-Phenotype (%): 0%
  Population Mitochondria Different-Phenotype (%): 38%
  Population Mitotic Cells (%): 70%
  Population Normal (%): 94%
  Population Pyknosed Nuclei (%): 13%
  Population Tubulin-Different-Phenotype (%): 29%
  Total Cell Count: 403
[2]
  Population Apoptotic (%): 59%
  Population Fragmented Nuclei (%): 4%
  Population Healthy Nuclei (%): 77%
  Population Hoechst High Intensity Objects (%): 11%
  Population Mitochondria Different-Phenotype (%): 69%
  Population Mitotic Cells (%): 40%
  Population Normal (%): 88%
  Population Pyknosed Nuclei (%): 17%
  Population Tubulin-Different-Phenotype (%): 28%
  Total Cell Count: 296
[3]
  Population Apoptotic (%): 51%
  Population Fragmented Nuclei (%): 11%
  Population Healthy Nuclei (%): 68%
  Population Hoechst High Intensity Objects (%): 7%
  Population Membrane Permeable-Phenotype (%): 0%
  Population Mitochondria Different-Phenotype (%): 72%
  Population Mitotic Cells (%): 48%
  Population Normal (%): 92%
  Population Pyknosed Nuclei (%): 20%
  Population Tubulin-Different-Phenotype (%): 65%
  Total Cell Count: 295
[4]
  Population Apoptotic (%): 41%
  Population Fragmented Nuclei (%): 8%
  Population Healthy Nuclei (%): 72%
  Population Hoechst High Intensity Objects (%): 14%
  Population Mitochondria Different-Phenotype (%): 69%
  Population Mitotic Cells (%): 58%
  Population Normal (%): 85%
  Population Pyknosed Nuclei (%): 18%
  Population Tubulin-Different-Phenotype (%): 34%
  Total Cell Count: 341
[5]
  Population Apoptotic (%): 22%
  Population Fragmented Nuclei (%): 10%
  Population Healthy Nuclei (%): 79%
  Population Hoechst High Intensity Objects (%): 5%
  Population Membrane Permeable-Phenotype (%): 0%
  Population Mitochondria Different-Phenotype (%): 23%
  Population Mitotic Cells (%): 77%
  Population Normal (%): 94%
  Population Pyknosed Nuclei (%): 9%
  Population Tubulin-Different-Phenotype (%): 17%
  Total Cell Count: 570
[6]
  Population Apoptotic (%): 40%
  Population Fragmented Nuclei (%): 9%
  Population Healthy Nuclei (%): 80%
  Population Hoechst High Intensity Objects (%): 7%
  Population Mitochondria Different-Phenotype (%): 42%
  Population Mitotic Cells (%): 60%
  Population Normal (%): 92%
  Population Tubulin-Different-Phenotype (%): 20%
  Total Cell Count: 378
[7]
  Population Apoptotic (%): 39%
  Population Fragmented Nuclei (%): 7%
  Population Healthy Nuclei (%): 76%
  Population Hoechst High Intensity Objects (%): 8%
  Population Membrane Permeable-Phenotype (%): 1%
  Population Mitochondria Different-Phenotype (%): 58%
  Population Mitotic Cells (%): 60%
  Population Normal (%): 91%
  Population Pyknosed Nuclei (%): 16%
  Population Tubulin-Different-Phenotype (%): 47%
  Total Cell Count: 352
[8]
  Population Apoptotic (%): 32%
  Population Fragmented Nuclei (%): 9%
  Population Healthy Nuclei (%): 75%
  Population Hoechst High Intensity Objects (%): 16%
  Population Membrane Permeable-Phenotype (%): 0%
  Population Mitochondria Different-Phenotype (%): 53%
  Population Mitotic Cells (%): 68%
  Population Normal (%): 83%
  Population Pyknosed Nuclei (%): 15%
  Population Tubulin-Different-Phenotype (%): 38%
  Total Cell Count: 390
[9]
  Population Apoptotic (%): 17%
  Population Fragmented Nuclei (%): 11%
  Population Healthy Nuclei (%): 82%
  Population Hoechst High Intensity Objects (%): 4%
  Population Membrane Permeable-Phenotype (%): 1%
  Population Mitochondria Different-Phenotype (%): 20%
  Population Mitotic Cells (%): 82%
  Population Normal (%): 95%
  Population Pyknosed Nuclei (%): 5%
  Population Tubulin-Different-Phenotype (%): 14%
  Total Cell Count: 930
[10]
  Population Apoptotic (%): 35%
  Population Fragmented Nuclei (%): 12%
  Population Healthy Nuclei (%): 76%
  Population Membrane Permeable-Phenotype (%): 0%
  Population Mitochondria Different-Phenotype (%): 34%
  Population Mitotic Cells (%): 64%
  Population Pyknosed Nuclei (%): 10%
  Population Tubulin-Different-Phenotype (%): 21%
  Total Cell Count: 494
[11]
  Population Apoptotic (%): 38%
  Population Fragmented Nuclei (%): 10%
  Population Healthy Nuclei (%): 79%
  Population Hoechst High Intensity Objects (%): 6%
  Population Membrane Permeable-Phenotype (%): 0%
  Population Mitochondria Different-Phenotype (%): 40%
  Population Mitotic Cells (%): 61%
  Population Normal (%): 93%
  Population Pyknosed Nuclei (%): 10%
  Population Tubulin-Different-Phenotype (%): 33%
  Total Cell Count: 445
[12]
  Population Apoptotic (%): 46%
  Population Fragmented Nuclei (%): 13%
  Population Healthy Nuclei (%): 74%
  Population Hoechst High Intensity Objects (%): 10%
  Population Membrane Permeable-Phenotype (%): 1%
  Population Mitochondria Different-Phenotype (%): 35%
  Population Mitotic Cells (%): 53%
  Population Normal (%): 89%
  Population Pyknosed Nuclei (%): 11%
  Population Tubulin-Different-Phenotype (%): 25%
  Total Cell Count: 508
